# Bioassay records (PubChem BioAssay)
# Sampled rows, rich in hits. Any-hit rate of the full collection: about 2.7%.
# RAM network inh = yeast RAM network inhibition; 190,000 compounds, 1.8% hits; inhibition, % at 50 µM; S. cerevisiae dse1pr::URA3 reporter, 5-FOA growth OD615, 2 d; analog-sensitive cbk1-as2 kinase mutant strain; AID 868;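 active = inhibition above a set limit, 3 SD over mean compound inhibition, cut at about 8.4% in these data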;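 also: inhibition rescues growth on 5-FOA so higher OD means more RAM inhibition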
# Yeast life ext = extends the lifespan of yeast; S. cerevisiae growth with nicotinamide, OD615; deaD strain in restrictive glucose medium; 130,000 compounds, 0.68% hits; inhibition of the nicotinamide effect, % at 10 µM; AID 775;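 active = inhibition above a set limit, placed 3 SD over the median of all compounds, cut at about 26% in these data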
#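 Measured by: optical density (absorbance) at 615 nm; System: modified budding yeast, DeaD strain; Medium: restrictive CSMM-D dextrose medium; Timing: 4 h preincubation then 48 h treatment at 30 °C.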
# Phagocyt inh = macrophage phagocytosis inhibition; J774A.1 macrophage IgG-bead phagocytosis, imaging; 110,000 compounds, 0.07% hits; inhibition, % at 5 µM;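 active = inhibition above the mean of the plate negative controls plus 5 SD, cut at about 13% in these data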;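 also: phagocytic index as fraction of beads internalized from green versus red external bead signal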
# Yeast growth inh = chemicals that inhibit yeast BB579 growth in restrictive medium (lifespan-shortening candidates); S. cerevisiae BB579 growth, OD615, 48 h; inhibition, % at 10 µM; 140,000 compounds, 0.51% hits; AID 804;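 active = inhibition above a set limit, 3 SD over the mean compound inhibition, cut at about 44% in these data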
#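 Material: Saccharomyces cerevisiae DeaD strain BB579, replicative lifespan model yeast; buffer or medium: CSMM-D restrictive synthetic medium containing dextrose (glucose); compound: 10 µM single dose, DMSO 0.25%; timing: 48 h compound exposure at 30 °C after 4 h preincubation; signal: turbidity as optical density at 615 nm; benchmarks: positive control amphotericin B 10 µg/mL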
# Hits are given with their value; n = inactive; x = not tested or not shown; [ ] = remark or other dose.
SMILES,RAM network inh,Yeast life ext,Phagocyt inh,Yeast growth inh
Cc1cc([N+](=O)[O-])ccc1N=Nc1c(N)[nH]n(-c2ccccc2)c1=O,8.6,x,x,x
Cc1ccc(/C=C/C(=O)NC2CCCCCCC2)o1,n,38,n,n
Cc1cc(NC(=O)CSc2nnc(-c3ccncc3)n2-c2ccc(F)cc2)no1,n,x,x,x
Cc1cc(C)c2nc(NNC(=O)c3ccc(S(=O)(=O)N4CCc5ccccc5C4)cc3)sc2c1,n,n,x,n
COC(=O)Oc1ccc(/C=N/NC(=O)CN(c2ccccc2Cl)S(C)(=O)=O)cc1OC,n,n,n,n
Cc1ccc(NN2C(=O)C=C(c3ccc(Cl)cc3)C2=O)cc1,n,n,n,47
COc1ccc(C(=O)C2CCCN(C(=O)c3noc4c3CCCC4)C2)c(C)c1 (configuration not stated),n,x,x,x
O=C(Nc1cccc(F)c1)c1ccc(-c2ccccc2Cl)o1,10,n,x,n
CSCCC(NS(=O)(=O)c1ccc(Cl)cc1)C(=O)OCC(=O)c1ccc(F)cc1 (configuration not stated),n,36,n,n
O=C(NC1C/C(=N/O)c2cc3c(cc21)OCO3)C(F)(F)F (configuration not stated),n,x,x,x
C=CCN1C(C(=O)c2ccccc2)=C(OC(=O)COc2ccccc2)c2ccccc2S1(=O)=O,n,n,n,90
Nc1nonc1C(=O)N/N=C/c1ccc(-c2ccc(Cl)c(C(=O)O)c2)o1,n,x,x,x
C/C(=N\NC(=O)c1nn(C)c(C)c1Br)c1ccc(NC(=O)c2ccc(C)s2)cc1,9.2,x,x,x
N/C(Cc1ccc(Cl)c(Cl)c1)=N\OC(=O)c1cccs1,n,n,n,66
Cc1cc(C(=O)Nc2c(F)c(F)c(F)c(F)c2F)n(-c2ccccc2)n1,n,x,x,x
CC12CCC(C(=O)N(CC(O)CN3CCCCCC3)C1=O)C2(C)C (configuration not stated),n,n,n,n
c1cn(-c2ccc(-c3ccnc4ncnn34)cc2)cn1,n,x,x,x
CC1CCc2cc(F)cc3c(O)c(C(=O)NCC4CCCO4)c(=O)n1c23 (configuration not stated),11.3,n,n,n
CCOc1ccccc1C(=O)N(C)Cc1cc2ccccc2[nH]c1=O,n,n,n,n
Cc1cc2sc3ccccc3c(=O)c2c(C)c1O,n,x,x,x
N#Cc1nc(COc2ccccc2)oc1N1CCC(Cc2ccccc2)CC1,10.8,n,n,n
COc1ccc(CNc2nc3c(c(=O)n(Cc4ccc(Br)cc4)c(=O)n3C)n2C)cc1,8.8,n,n,n
O=C1N=c2ccccc2=C1c1c(O)n(-c2cccc(F)c2)[nH]c1=O,n,32.5,n,n
O=[N+]([O-])c1cc2oc3c(c2c(C=NCc2ccccc2)c1O)CCCC3,n,69,x,n
COc1ccc(OC)c(NS(=O)(=O)Cc2ccccc2)c1,n,n,n,n
SMILES,RAM network inh,Yeast life ext,Phagocyt inh,Yeast growth inh
COc1cc([N+](=O)[O-])ccc1NC(=O)CCCOc1ccccc1,n,n,n,n
CCOc1ccc(S(=O)(=O)NCc2ccc(OC)cc2)c2cccnc12,n,n,n,n
O=C(CCNC(=O)c1ccccc1Cl)Nc1cc(C(F)(F)F)ccc1Cl,n,n,n,n
O=C(CSc1nnc(SCc2ccccc2)s1)N/N=C/C=C/c1ccccc1[N+](=O)[O-],n,n,n,n
Cc1ccc2cc(C#N)c(NCCNC(=O)C3CC3)nc2c1C,n,n,n,n
COc1ccc(-c2n[nH]c(C)c2-c2ccc(Cl)cc2)c(O)c1,n,n,x,100
CCCCN(CC)C(=O)Cn1cnc2ccc(S(=O)(=O)N3CCC(C)CC3)cc2c1=O,n,n,n,n
CCOc1ccccc1-n1nnnc1SCc1nc2ccccc2s1,9.9,n,x,n
CCn1c(O)c(C2=c3ccccc3=NC2=O)c2cc(Br)ccc21,n,x,x,x
COc1ccc(NC(=O)CSc2nc(O)cc(=O)n2-c2ccccc2OC)cc1,n,n,n,n
NC(=O)NC(=O)COC(=O)CCSc1ccccc1,n,x,x,x
CC(Sc1nc(-c2ccccc2)cc(C(F)(F)F)n1)C(=O)Nc1sc2c(c1C#N)CCC2 (configuration not stated),10.0,n,x,n
CCOC(=O)c1sc(NC(=O)C(C)Sc2nnc(N)s2)nc1C (configuration not stated),n,x,x,x
CC(=O)c1ccc(NC(=O)CSc2nnc(-c3ccco3)c(-c3ccco3)n2)cc1,n,x,x,x
Cc1ccc(S(=O)(=O)Nc2ccccc2/C=N/c2nc3ccccc3n2C(C)C)cc1,n,53,n,n
CCOC(=O)c1nnn(-c2nonc2-n2cccc2)c1CCl,n,55,n,n
